# According to PubChem BioAssay:
# A number with no mark means an inactive call. Inconclusive results are not listed. Active and inactive are the calls of the source.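 How the source made its calls, unless noted: active means cell viability at or below a set limit in both duplicate runs, the limit being the all-compound median minus 4 SD (cut at about 23% in these data, passing the limit was not always enough); inconclusive means no clear call, values can overlap the other calls; inactive means the rest.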
# Legend:
# [1] = OD615 S. cerevisiae growth inhibition, permissive medium, pilot counter-assay, permissive growth control for S. cerevisiae lifespan shortening project (AID 705;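 active means growth inhibition above 25% in both replicates, a cutoff set 3 SD above the mean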); settings: OD615, 24 h, at 10 µM, stronger effect = higher value
# Method in brief: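 assay system = Saccharomyces cerevisiae strain carrying genetically modified DeaD replicative-lifespan system | technique = absorbance (optical density) at 615 nm | buffer or medium = permissive raffinose/galactose medium | timing = cells pre-grown 4 h, then 24 h compound exposure, 30 °C humidified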
# [2] = Restrictive medium S. cerevisiae growth inhibition, OD615, pilot screen of yeast lifespan reduction project, restrictive growth control (AID 706;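 active means growth inhibition above a set limit, 3 SD over mean compound inhibition, in both replicates, cut at about 43% in these data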;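 further: modified DeaD lifespan yeast strain shifted to restrictive glucose medium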); settings: OD615, 48 h, at 10 µM, stronger effect = higher value
# Method in brief: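 System: modified S. cerevisiae. Buffer or medium: CSMM-D glucose medium. Incubation: 4 h pre-growth plus 48 h compound exposure, 30 °C. Detection: absorbance (optical density) measured at 615 nm.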
# [3] = viability gain of MRP-1-high H69AR cells under doxorubicin, pilot screen, MRP-1 activator project, CellTiter-Glo, duplicate (AID 807;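 active means viability increase at or above a cutoff of the median across tested compounds plus 3 SD, cut at about 8.5% in these data, passing the limit was not always enough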;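 further: compound pretreatment 18-22 h then 72 h combined with doxorubicin; 0% = doxorubicin alone and 100% = vehicle without doxorubicin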); settings: H69AR viability with doxorubicin, CellTiter-Glo luminescence; at 10 µM; stronger effect = higher value
# [4] = growth suppression of beta-catenin knockout HCT116, pilot screen, human colon tumor cells (AID 823); settings: CellTiter-Glo, 60 h, at 10 µM, stronger effect = lower value;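 further: 0% = wells killed by 20 µM Hyamine and 100% = untreated DMSO cell wells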
# [5] = growth suppression of PTEN-deleted HCT116, pilot screen, cell-based, HCT116 clonal line, CellTiter-Glo (AID 824;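 active means viability at or below 27.92% in each of two runs, the all-compound median minus 4 SD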;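 further: 0% = 20 µM Hyamine control and 100% = vehicle cell control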); settings: 60 h, at 10 µM, stronger effect = lower value
# [6] = inhibitors of the yeast RAM network, pilot screen, dse1pr::URA3 reporter, 5-FOA selection (AID 869;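 active means inhibition over a set limit, the all-compound mean plus 3 SD, in both replicate runs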;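 further: 0% = DMSO wells with no growth and 100% = 10 µM 1-NA-PP1 with full growth; RAM network block rescues cells from 5-FOA so hits raise OD615 growth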); settings: S. cerevisiae dse1pr::URA3 5-FOA growth, OD615, 2 d; at 10 µM; stronger effect = higher value; strain carries analog-sensitive mutant Cbk1 kinase
# [7] = RAM signaling pathway blockade in yeast – S. cerevisiae, Pdr1DBD-CYC8 efflux-inhibited sensitized strain, primary screen (AID 1298;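 active means RAM network inhibition above 8.4% in each of two replicates, 3 SD over the compound average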;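 further: 0% = DMSO untreated cells without growth and 100% = 10 µM 1-NA-PP1 full growth; higher means more yeast growth rescued from 5-FOA killing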); settings: S. cerevisiae cbk1-as DSE1-URA3 strain, 5-FOA growth OD615, 2 d; at 50 µM; stronger effect = higher value
Structure (SMILES),growth inhibition [1],growth inhibition [2],viability increase [3],viability [4],viability [5],inhibition [6],RAM network inhibition [7]
O=c1cc(N2CCOCC2)[nH]c(=O)n1-c1ccc(Cl)cc1,-5.36%,-6.01%,-1.67%,105%,97.2%,1.17%,1.09%
O=C(Cn1cc2c(n1)CCCC2)NC1CCCCCC1,4.4%,2.47%,-1.14%,99.2%,93.6%,0.485%,2.95%
O=C(COC(=O)c1cc2ccccc2o1)c1ccccc1,-8.98%,2%,-0.26%,96.9%,98.1%,-0.115%,2.95%
Cn1c(=O)c2cc(S(=O)(=O)NC(C(=O)NCc3cccnc3)c3ccccc3)ccc2n(C)c1=O (configuration not stated),-17%,-18.3%,-1.54%,91.2%,94.2%,1.32%,1.81%
Cc1sc2ncnc(NCCCO)c2c1C,-16.1%,-8.24%,-1.72%,103%,90.5%,0.945%,5.49%
CCCC(=O)N1CCN(c2ccc(C(=O)c3ccc(OC)c(Br)c3)cc2F)CC1,-14.6%,-18.4%,-1.74%,96.8%,93.7%,1.3%,4.76%
COC(=O)c1ccc(C2C(C(C)=O)=C(C)Nc3ncnn32)cc1 (configuration not stated),-8.45%,9.82%,-1.07%,108%,98.7%,1.9%,2.09%
COc1ccc(CNC(=O)c2cnn3c(C(F)F)cc(C)nc23)cc1OC,-6.09%,9.23%,0.02%,92.3%,86.2%,1.99%,2.31%
Cc1cc(C(=O)CN2CC(C)OC(C)C2)c(C)n1-c1ccccc1 (configuration not stated),0.61%,-5.6%,-1.04%,97.6%,99.6%,1.83%,7.04%
Cn1c(C(=O)NCCN2CCc3ccccc3C2)cc2c(=O)n(C)c3ccccc3c21,-2.54%,4.4%,-4.36%,70.4%,72.5%,2.96%,1.02%
CCCCn1c(CN2CCOCC2)nc2c1c(=O)n(C)c(=O)n2C,-1.51%,-7.03%,-1.72%,93.8%,89.6%,0.375%,2.4%
Cc1ccc(N2C(=O)C(Cl)=C(NCCO)C2=O)c(C)c1,-4.71%,-2.88%,-2.47%,105%,100%,2.02%,8.82%
Nc1nnc(N2CCc3ccccc32)s1,-1.08%,16.4%,-4.19%,105%,102%,0.805%,0.42%
CCOc1ccc(OCC)c(NC(=O)CN2CCC(NC(=O)c3cccc(F)c3)CC2)c1,-3.75%,-12.3%,-4.87%,77.5%,78.7%,2.31%,5.19%
O=C(CSc1ncnc2nc[nH]c12)N1CCOCC1,-15.7%,-14.4%,-0.96%,86%,102%,-0.435%,2.34%
Cn1nc(-c2ccc(Cl)cc2)c2cc(C(=O)NCCCN3CCOCC3)sc21,-3.37%,5.94%,-7.82%,4.12% (active),5.19% (active),-0.235%,-0.16%
COc1ccc(C(=S)N(C)C)cc1OC,11.9%,16.9%,-0.25%,98.8%,98.6%,3.66%,1.53%
O=C(Cn1cc(C(=O)c2cccs2)c2ccccc21)NCc1ccc2c(c1)OCO2,-5.79%,-15.1%,-2.32%,94.6%,86.4%,1.08%,2.74%

Structure (SMILES),growth inhibition [1],growth inhibition [2],viability increase [3],viability [4],viability [5],inhibition [6],RAM network inhibition [7]
c1ccc(CN2CCN(c3nc4ccccc4n4cnnc34)CC2)cc1,-4.76%,-16.2%,-1.7%,94.8%,86%,0.625%,2.12%
CCC(=O)N/C(=N/c1nc(C)cc(C)n1)Nc1cccc(OC)c1,-5.62%,-19.7%,-4.53%,41.1%,36.4%,2.23%,3.66%
O=C(Cn1cc2c(n1)CCCC2)NCCCN1CCN(Cc2ccccc2)CC1,-1.54%,-1.17%,-2.71%,91.5%,93.2%,0.61%,-0.1%
O=C(c1cc(-c2ccc(O)cc2)on1)N1CCCc2ccccc21,-15.5%,12.2%,-5.72%,92.6%,88.3%,0.66%,1.51%
O=C(CSc1nnc(Cn2c(=O)sc3ccccc32)n1-c1ccccc1)N1CCCCCC1,-11.3%,-4.95%,-2.95%,91.7%,81.7%,2.22%,6.65%
CC(=O)c1cccc(NC2c3ccccc3C(=O)N2Cc2ccc3c(c2)OCO3)c1 (configuration not stated),-2.94%,7.7%,-2.61%,92.7%,79.6%,2.9%,2.2%
CSCCC(/C(O)=C(\C#N)c1nc2ccccc2[nH]1)N1C(=O)c2ccccc2C1=O (configuration not stated),-14.1%,-11.8%,0%,89.8%,90.8%,2.82%,7.67%
Cn1nnnc1SCc1nc2ccccc2[nH]1,-7.39%,-5.67%,0.69%,101%,102%,0.215%,3.43%
C=CCN1C(=O)C2C(C(=O)NC)C3(C)C=CC2(O3)C1C(=O)NCc1ccc(OC)cc1 (configuration not stated),-5.37%,3.69%,1.33%,103%,99.9%,0.89%,0.49%
CCOCCCNC(=O)C(c1ccc(Cl)cc1)N1CCN(c2ccccc2)CC1 (configuration not stated),-7.14%,6.11%,-2.39%,87%,85%,0.95%,3.13%
CCc1nc(SCC(=O)Nc2ccc(C(=O)O)cc2)n[nH]1,11.2%,0.705%,-1.05%,94.7%,98.4%,-0.24%,-2.73%
O=C(Nc1ccccc1Cl)c1ccc(S(=O)(=O)N2CCOCC2)cc1,-11.5%,-7.41%,-0.1%,111%,99.4%,0.585%,2.05%
Cc1cc(C)c(C#N)c(Oc2ccc(O)cc2)n1,-14.7%,-10.3%,-2.42%,98.7%,90.9%,2.56%,2.67%
Cc1onc(-c2ccccc2Cl)c1C(=O)Nc1c(C)n(C)n(-c2ccccc2)c1=O,-7.2%,3.75%,0.84%,104%,103%,0.355%,3.34%
CCOC(=O)c1c(-c2ccc(C)o2)csc1N,4.88%,0.615%,-2.73%,97%,93.8%,1.57%,4.1%
Cc1ccc(C(=O)COC(=O)c2cnccn2)cc1,-15.1%,-10.8%,-1.61%,104%,97.8%,2.19%,1.61%
O=C(CCS(=O)(=O)c1cccc2nonc12)N1CCOCC1,-6.54%,-14.3%,-2.16%,88%,100%,2.56%,2.65%
Cc1c(-n2cc(C(=O)O)c(=O)c3cc(F)c(N4CCCC4)c(F)c32)c(=O)n(-c2ccccc2)n1C,-5.81%,-11.4%,-2.19%,98.8%,87.8%,2.6%,5.65%
